# PRMT1 FP inh: PRMT1 (human) inhibition, primary screen | recombinant PRMT1, activity-based probe fluorescence polarization | Q99873 | 1.3% of 370,000 active | inhibition, % at 2.79 µM;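 active means inhibition above about 21% made by adding two undisclosed values, limit read from the data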
# SIAE inh: inhibitors of human sialic acid acetylesterase SIAE | Q9HAT2 | SIAE FP-Rh probe binding, fluorescence polarization | inhibition, % at 9.66 µM | 0.69% of 370,000 active | AID 1053197;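 active means inhibition above a cutoff: mean of compounds within the control limits plus 3 SD of those, cut at about 17% in these data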;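 further: 0% = plate median of compound wells and 100% = probe without SIAE protein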
# HTRA1 inhibitor: inhibitors of human serine peptidase HTRA1 | 0.5% of 340,000 active | AID 504803 | recombinant HTRA1, FP-rhodamine activity-based probe, fluorescence polarization | inhibition, % at 5.96 µM | Q92743; in the data active means inhibition above about 36%;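 further: 0% = enzyme with DMSO and 100% = wells lacking enzyme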
# TCR-CD3 inh: human TCR-CD3 binding inhibition; inhibition, % at 9.4 µM; 0.37% of 360,000 active; TAMRA-labeled TCR probe fluorescence, biochemical; in the data active means inhibition above about 19%;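 further: recombinant mutant TCR 2C K166C tagged with TAMRA read by polarization; 0% = receptor in buffer alone and 100% = receptor with positive control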
# ABHD4 inh: ABHD4 (mouse) inhibition, primary FP screen | Q8VD66 | purified mABHD4, FP-Rh probe fluorescence polarization | 0.54% of 370,000 active | inhibition, % at 8.92 µM;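 active means inhibition exceeding the mean over every tested compound plus 3 SD, cut at about 30% in these data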;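 further: 0% = plate median of compound wells and 100% = S159A mutant with DMSO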
# Target sequence (Q8VD66 whole entry, looked up): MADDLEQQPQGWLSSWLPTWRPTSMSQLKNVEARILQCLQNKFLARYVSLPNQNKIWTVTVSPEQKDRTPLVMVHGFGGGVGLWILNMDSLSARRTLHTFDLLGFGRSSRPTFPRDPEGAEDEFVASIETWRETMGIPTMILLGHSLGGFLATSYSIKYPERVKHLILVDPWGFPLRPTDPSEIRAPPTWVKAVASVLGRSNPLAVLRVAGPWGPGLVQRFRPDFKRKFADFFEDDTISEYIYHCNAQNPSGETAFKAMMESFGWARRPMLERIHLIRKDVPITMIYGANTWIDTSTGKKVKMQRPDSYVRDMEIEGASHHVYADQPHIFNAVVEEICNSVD
#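 Test system: mABHD4 protein | Buffer or medium: HEPES pH 7.0 buffer, 150 mM NaCl, 0.01% Pluronic F-127 | Probe or stimulus: FP-Rh fluorescent activity-based probe, added after compound pre-incubation | Timing: Pre-incubation 45 min, probe exposure 60 min, at 25 °C | Technique: Fluorescence polarization, excitation 525 nm, emission 598 nm, BODIPY TMR filters | Repeats: Single well per compound (singlicate)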
# PAD4 FP inh: PAD4 (human) enzyme inhibition. 0.41% of 330,000 active. Q9UM07. recombinant PAD4, RCA probe fluorescence polarization. inhibition, % at 6.36 µM;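 active means percent inhibition above a cutoff equal to the mean of all tested compounds plus 3 SD, cut at about 15% in these data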;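 further: 0% = PAD4 with RCA probe and DMSO and 100% = probe without PAD4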
# PRMT1 confirm: confirmation of human PRMT1 inhibitors; shares compounds with PRMT1 FP inh; recombinant His-PRMT1, activity-based probe fluorescence polarization; inhibition, % at 2.79 µM; 42% of 3,300 active; AID 687036;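 active means mean inhibition across replicates above the hit cutoff derived for the earlier primary screen, cut at about 22% in these data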
# ABHD4 confirm: ABHD4 (mouse) inhibition, FP confirmation; inhibition, % at 8.92 µM; 55% of 1,800 active; shares compounds with ABHD4 inh; purified mABHD4, FP-Rh probe fluorescence polarization;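 active means mean inhibition across replicates above the hit cutoff set in the primary screen, cut at about 30% in these data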;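 further: 0% = wild-type ABHD4 with DMSO and 100% = catalytically dead S159A mutant with DMSO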
# SIAE confirm: human SIAE inhibition, confirmation | SIAE FP-Rh activity-based probe, fluorescence polarization | inhibition, % at 9.66 µM | 13% of 2,300 active | shares compounds with SIAE inh | AID 1117263;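 active means mean inhibition of the replicates above the hit cutoff set in the primary screen, cut at about 17% in these data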;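 further: 0% = SIAE with DMSO and probe and 100% = probe without SIAE; inhibitors lower polarization as more probe stays unbound to SIAE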
# * hit, by the source's call; . = no result given; + = active, no number. A selection: hits, their analogues and other compounds. The true share with any hit is near 2.9%.
SMILES,PRMT1 FP inh,SIAE inh,HTRA1 inhibitor,TCR-CD3 inh,ABHD4 inh,PAD4 FP inh,ABHD4 confirm,others
S=C(Nc1ccccc1)OC1CCC12CCC(c1ccccc1)CC2 (centres undefined),1,-6,.,.,-22,.,.,
O=C(CSC1=NNC(c2ccccn2)S1)Nc1cccc(Cl)c1 (centres undefined),61*,-1,.,-12,36*,-1,-9,PRMT1 confirm=41*
Cc1cc(C(=O)Nc2ccc(Nc3ccccc3)cc2)ccc1[N+](=O)[O-],28*,19*,12,7,12,-1,.,PRMT1 confirm=6;SIAE confirm=19*
CN1c2ccccc2Sc2cc(N)ccc21,29*,9,23,1,37*,-7,63*,PRMT1 confirm=11
Cc1ccccc1NC(=O)Cc1nc(COC(=O)c2ccc(O)cc2O)cs1,1,-4,-17,11,10,-3,.,
c1cc2c(cc1C1CCCCC1)c1c3n2CCCNC3CCC1 (centres undefined),-2,10,26,4,36*,2,57*,
CCOC(=O)C1=C(O)/C(=C\c2ccc(CNS(=O)(=O)c3ccc(Br)cc3)o2)N=C1C,34*,18*,18,0,23,-3,.,PRMT1 confirm=15;SIAE confirm=5
O=C(CNc1cccc2ccccc12)N/N=C/C(Br)=C/c1ccccc1,20,7,22,3,32*,2,3,
N#Cc1c(Cl)nsc1NN,40*,11,12,-1,73*,-2,28,PRMT1 confirm=7
CCCCNC(=O)C[C@H]1C[C@@]2(C(=O)OC)C(=C[C@H](C3CCCC3)O[C@@H]2C)N(Cc2cccc3ccccc23)C1=O,1,4,.,.,-7,.,.,
CN1CC=C2C(C#N)=C(N)C(C#N)(C#N)[C@H](c3cccc(Cl)c3)C2C1 (some centres undefined),26*,8,22,5,31*,11,-2,PRMT1 confirm=13
CN1C(=O)C[C@@](C#N)(C(=O)NCCc2ccccc2)[C@H]1c1ccccc1,2,4,.,.,1,.,.,
CC(=O)Nc1cc(-c2ccccc2N(C)C)cn2c(-c3cccc(C(F)(F)F)c3)cnc12,99*,18*,.,16,24,.,.,PRMT1 confirm=1;SIAE confirm=9
O=c1c(-c2ccco2)nc2ccccc2n1C(c1ccccn1)c1nc2ccccc2[nH]1 (centres undefined),57*,5,.,-2,38*,.,4,PRMT1 confirm=12
COc1ccc(S(=O)(=O)Nc2ccc3c(c2)OCO3)cc1,1,7,2,-7,3,-1,.,
COc1ccccc1NC(=O)Cc1csc(NC(=S)Nc2ccccc2)n1,4,-5,-47,-3,-14,0,.,
O=c1nc2s/c(=C\c3ccc(-c4ccccc4[N+](=O)[O-])o3)c(=O)n2nc1-c1ccccc1,59*,22*,27,1,40*,.,34*,PRMT1 confirm=7;SIAE confirm=6
COc1ccc(C2Nc3ccccc3C(=O)N2Cc2cccnc2)cc1COc1c(C)cccc1C (centres undefined),8,-2,.,.,-8,.,.,
Cc1ccc(/C=C/C(=O)NCCc2c[nH]c3ccccc23)o1,5,-1,-7,9,-2,1,.,
Oc1ccc2c(c1)OCC1(O)Cc3cc(O)c(O)cc3C21 (centres undefined),125*,+,31,.,110*,.,129*,PRMT1 confirm=119*;SIAE confirm=+
O=C(CSc1ccc(-c2ccco2)nn1)Nc1ccc(F)cc1F,34*,19*,4,-2,22,1,.,PRMT1 confirm=3;SIAE confirm=2
N#Cc1ccc(/C=C2\CC3(OC(=O)c4ccc(Cl)cc4)CCCN2C3)cc1 (centres undefined),-5,-5,.,.,-1,.,.,
COC(=O)[C@]12C[C@H](CC(=O)NCCCCc3ccccc3)C(=O)N(Cc3ccc(Cl)cc3Cl)C1=C[C@H](C(C)(C)C)O[C@@H]2C,7,6,.,.,2,.,.,
Cc1ccc2[nH]c(=O)c(CN(Cc3ccc4c(c3)OCO4)Cc3nnnn3Cc3ccco3)cc2c1,2,-2,0,4,-1,-1,.,
O=C(COc1ccccc1)Nc1nc2cc3c(cc2s1)OCO3,-4,-9,-3,5,36*,5,40*,
SMILES,PRMT1 FP inh,SIAE inh,HTRA1 inhibitor,TCR-CD3 inh,ABHD4 inh,PAD4 FP inh,ABHD4 confirm,others
CC1(OC(=O)C2CCCC2)C(=O)C=C2C=C3CCCN3C=C2C1=O (centres undefined),.,.,.,.,.,-2,.,
CN(C)C(=S)Nc1ccc([N+](=O)[O-])cc1,-3,5,1,6,7,-2,.,
NS(=O)(=O)c1ccc(NC(=S)NC(=O)/C=C/c2ccco2)cc1,56*,19*,2,2,29,-7,.,PRMT1 confirm=20;SIAE confirm=-10
COC(=O)C12C=C3CC(C)=C3C(=O)N1Cc1[nH]c3ccccc3c1C2 (centres undefined),20,8,.,.,6,.,.,
COC(=O)C1=C(O)/C(=C\c2ccc(CNS(=O)(=O)c3ccc(Cl)cc3)o2)N=C1C,56*,22*,34,14,29,-2,.,PRMT1 confirm=15;SIAE confirm=-5
O=C(CSC1=NNC(c2ccccn2)S1)Nc1ccccc1 (centres undefined),66*,9,9,-5,53*,13,-16,PRMT1 confirm=46*
Cn1cc(CCOCc2ccccn2)c2ccccc21,-2,4,.,4,4,.,.,
CCOC(=O)c1c(/N=C/c2cccc([N+](=O)[O-])c2O)sc(C)c1C,28*,14,25,7,33*,-2,16,PRMT1 confirm=-1
N#CCc1c(C#N)c(N)nc(N2CCN(c3ccc(F)cc3)CC2)c1C#N,7,9,8,-5,3,-12,.,
O=C1/C(=C/c2ccco2)SC(=S)N1CCC(=O)N1CCCCC1CCO (centres undefined),26*,3,27,1,30*,-9,4,PRMT1 confirm=1
Cc1ccc(NS(=O)(=O)c2cccc(C(=O)NC3CCN(Cc4ccccc4)CC3)c2)cc1,-3,-1,-3,2,6,.,.,
C/C(=N/Nc1ccnc2cc(Cl)ccc12)c1ccc(O)cc1,37*,37*,4,2,29,0,.,PRMT1 confirm=1;SIAE confirm=15
CC1=CC(=O)C=CC1=Nc1ccc(N(C)C)cc1,67*,17*,.,-5,64*,.,57*,PRMT1 confirm=41*;SIAE confirm=12
CCCC/C=C1/[C@@H](CC)N(Cc2ccc(OC)cc2OC)C2=N[C@@H](c3ccccc3)CC(=O)N21,-4,-4,.,.,-8,.,.,
Cc1cccc(N2C(=O)CC(Sc3nc(C)c4c(n3)CCCC4)C2=O)c1 (centres undefined),3,-5,-7,4,4,-5,.,
